According to ChEMBL document CHEMBL1145303, “The development of novel C-2, C-8, and N-9 trisubstituted purines as inhibitors of TNF-alpha production” (Bioorg Med Chem Lett, 2006):

How the values were obtained:
THP-1 = experiment: Inhibition of LPS-stimulated TNFalpha production in THP1 cells; assay type: functional, cell-based; conditions: Homo sapiens
In short: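 Human monocytic THP-1 cells, 2.0 · 10⁵/well, cultured in duplicate, preincubated 15 min with or without a range of inhibitor concentrations. TNF-α release then stimulated with LPS at 2 µg/ml. Secreted TNF-α measured by ELISA 4 h after stimulation. Cell viability after the 4 h incubation checked by MTS assay.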

[1] = Metabolic stability in Sprague-Dawley rat liver microsomes assessed as percent loss after 4 hrs; assay type: ADME, Microsome; conditions: hepatocytes, in the assay text read “hepatocytes” for “liver microsomes”, read-out: Activity
In short: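 Plated Sprague–Dawley rat hepatocytes, not microsomes, with matrigel blank plates. Test compound incubated at 37 °C in triplicate, sampled at 0, 2 and 4 h. Samples pooled after incubation into a multi-compound set, internal standard added, reverse-phase LC/MS/MS. The compound/internal-standard area ratio at 4 h divided by the 0 h ratio gives percent loss.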

[2] = Half life in rat; assay type: ADME, organism-based; conditions: in vivo
[3] = Bioavailability in rat; assay type: ADME, organism-based; conditions: in vivo

SMILES: CCn1c(Nc2ccccc2OC)nc2cnc(Oc3c(F)cccc3F)nc21
- IC50 (THP-1): 2050 nM

SMILES: CCn1c(Nc2ccc(C)cc2Cl)nc2cnc(Oc3c(F)cccc3F)nc21
- IC50 (THP-1): 273 nM

SMILES: CCn1c(Nc2ccccc2O)nc2cnc(Oc3c(F)cccc3F)nc21
- IC50 (THP-1): 906 nM

SMILES: CC(C)n1c(Nc2ccccc2Cl)nc2cnc(Nc3c(F)cccc3F)nc21
- IC50 (THP-1): 630 nM

SMILES: CCn1c(C(=O)c2ccccc2Cl)nc2cnc(Oc3c(F)cccc3F)nc21
- metabolised at 4 h [1]: 82%
- IC50 (THP-1): 4 nM

SMILES: Cn1c(NC(=O)c2ccccc2Cl)nc2cnc(NC3CCOCC3)nc21
- IC50 (THP-1): > 10000 nM

SMILES: CCn1c(Sc2ccccc2Cl)nc2cnc(Oc3c(F)cccc3F)nc21
- metabolised at 4 h [1]: 75%
- IC50 (THP-1): 14 nM

SMILES: CCn1c(Nc2ccccc2C)nc2cnc(Oc3c(F)cccc3F)nc21
- half-life [2]: 90 min
- bioavailability [3]: 9%
- metabolised at 4 h [1]: 56%
- IC50 (THP-1): 48 nM

SMILES: Cn1c(Nc2ccccc2Cl)nc2cnc(Nc3c(F)cccc3F)nc21
- IC50 (THP-1): 1540 nM

SMILES: CCn1c([S+]([O-])c2ccccc2Cl)nc2cnc(Oc3c(F)cccc3F)nc21 (configuration not stated)
- IC50 (THP-1): > 1000 nM

SMILES: Cn1c(Nc2ccccc2Cl)nc2cnc(Nc3ccc(F)cc3F)nc21
- IC50 (THP-1): 6560 nM

SMILES: CCn1c(Nc2cccc(Cl)c2Cl)nc2cnc(Oc3c(F)cccc3F)nc21
- IC50 (THP-1): 300 nM

SMILES: CCn1c(C(=O)c2ccccc2F)nc2cnc(Oc3c(F)cccc3F)nc21
- IC50 (THP-1): 207 nM

SMILES: CCn1c(Nc2ccccc2N)nc2cnc(Oc3c(F)cccc3F)nc21
- IC50 (THP-1): 473 nM

SMILES: Cn1c(Nc2ccccc2Cl)nc2cnc(NC3CCOCC3)nc21
- IC50 (THP-1): 6580 nM

SMILES: C[C@H](Nc1ncc2nc(NCc3ccccc3Cl)n(C)c2n1)C(C)(C)O
- IC50 (THP-1): > 10000 nM

SMILES: CCn1c(Nc2ccccc2Cl)nc2cnc(Nc3ccccc3F)nc21
- IC50 (THP-1): 2110 nM

SMILES: Cn1c(Nc2ccccc2Cl)nc2cnc(Nc3ccccc3F)nc21
- IC50 (THP-1): 10000 nM

SMILES: CCn1c(C(O)c2ccccc2Cl)nc2cnc(Oc3c(F)cccc3F)nc21 (configuration not stated)
- IC50 (THP-1): 169 nM

SMILES: CC(C)n1c(C(=O)c2ccccc2Cl)nc2cnc(Oc3c(F)cccc3F)nc21
- IC50 (THP-1): 650 nM

SMILES: CCn1c(Nc2c(Cl)cccc2Cl)nc2cnc(Oc3c(F)cccc3F)nc21
- IC50 (THP-1): 100 nM

SMILES: C[C@H](Nc1ncc2nc(NCCc3ccccc3Cl)n(C)c2n1)C(C)(C)O
- IC50 (THP-1): > 10000 nM

SMILES: CCn1c(Oc2ccccc2Cl)nc2cnc(Oc3c(F)cccc3F)nc21
- IC50 (THP-1): 86 nM

SMILES: CCn1c(Nc2ccccc2F)nc2cnc(Oc3c(F)cccc3F)nc21
- metabolised at 4 h [1]: 65%
- IC50 (THP-1): 35 nM

SMILES: CC(C)n1c(Nc2ccccc2F)nc2cnc(Oc3c(F)cccc3F)nc21
- half-life [2]: 90 min
- bioavailability [3]: 9%
- metabolised at 4 h [1]: 61%
- IC50 (THP-1): 4 nM

SMILES: CCn1c(Nc2ccccc2Cl)nc2cnc(Oc3c(F)cccc3F)nc21
- IC50 (THP-1): 69 nM

SMILES: CC(C)(C)n1c(Nc2ccccc2Cl)nc2cnc(Nc3c(F)cccc3F)nc21
- IC50 (THP-1): > 1000 nM

SMILES: CCCCn1c(Nc2ccccc2Cl)nc2cnc(Nc3c(F)cccc3F)nc21
- IC50 (THP-1): 798 nM

SMILES: Fc1cccc(F)c1Nc1ncc2nc(Nc3ccccc3Cl)n(C3CC3)c2n1
- IC50 (THP-1): > 1000 nM

SMILES: CCn1c(Nc2ccc(F)cc2Cl)nc2cnc(Oc3c(F)cccc3F)nc21
- IC50 (THP-1): 237 nM

SMILES: CCn1c(Nc2ccccc2Cl)nc2cnc(Nc3c(F)cccc3F)nc21
- IC50 (THP-1): 542 nM

SMILES: C[C@H](Nc1ncc2nc(Nc3ccccc3Cl)n(C)c2n1)C(C)(C)O
- IC50 (THP-1): 3170 nM

SMILES: O=c1ncn2nc(Sc3ccc(F)cc3F)ccc2c1-c1c(Cl)cccc1Cl [NEFLAMAPIMOD]
- IC50 (THP-1): 56 nM
